EBI2 antag = antagonists of human EBI2 receptor | AID 651636 | P32249 | inhibition, % at 5 µM | EBI2 beta-arrestin recruitment, luminescence, 7a,25-OHC stimulated | 360,000 compounds, 0.81% hits; in the data active = inhibition above about 38%;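 note: enzyme fragment complementation signal reports receptor beta-arrestin coupling in cells; 0% = agonist plus DMSO wells and 100% = wells without agonist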
Target sequence (P32249 whole entry, looked up, the tested form may be a part): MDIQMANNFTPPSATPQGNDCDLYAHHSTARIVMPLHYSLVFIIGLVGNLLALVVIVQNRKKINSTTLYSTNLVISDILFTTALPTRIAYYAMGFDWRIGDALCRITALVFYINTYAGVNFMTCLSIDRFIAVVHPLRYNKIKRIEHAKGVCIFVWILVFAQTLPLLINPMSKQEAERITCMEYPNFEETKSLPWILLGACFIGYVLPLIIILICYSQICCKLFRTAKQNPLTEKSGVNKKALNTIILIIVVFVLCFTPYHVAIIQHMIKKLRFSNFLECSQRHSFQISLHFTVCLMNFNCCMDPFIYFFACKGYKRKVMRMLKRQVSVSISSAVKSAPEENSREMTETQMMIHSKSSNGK
MC4R barr agon = activates human MC4R beta-arrestin recruitment; 360,000 compounds, 0.98% hits; AID 540308; U2OS MC4R beta-arrestin complementation, luminescence; percent of melanotan II response, DMSO zero; activation, % at 8.9 µM; P32245;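 active = activation above a per-plate cutoff, the mean activation of sample wells on that plate plus 3 SD, cut at about 8% in these data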
MC4R antagonist = antagonists of human melanocortin 4 receptor (MC4R) | 360,000 compounds, 0.48% hits | P32245 | inhibition, % at 6.5 µM | MC4R-expressing cells, MTII-stimulated cAMP, LANCE TR-FRET;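 active = inhibition above its plate's cutoff, the mean of tested wells on that plate plus 3 SD, cut at about 29% in these data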;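 note: 0% = Melanotan II alone and 100% = Melanotan II plus saturating MCL0020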
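Test system: U2OS cells stably expressing human melanocortin 4 receptor (MC4R); also added: Melanotan II challenge; compound: 6.5 µM single dose; timing: 30-min compound preincubation, 1-h Melanotan II challenge, 1-h detection, room temperature; signal: Eu-cAMP/anti-cAMP TR-FRET, emission 671 nm; repeats: one well per compound, no replicates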
Exocytosis inh = lytic granule exocytosis inhibition | TALL-104 LAMP-1 surface exposure, flow cytometry; cells stimulated with thapsigargin and PMA | inhibition, % at 10 µM | 360,000 compounds, 0.66% hits | AID 651702;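 active = inhibition above about 55%, limit read from the data; inconclusive = no clear call, values can overlap the other calls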
Myeloid diff MLP = promotes myeloid progenitor differentiation; ER-HoxA9 myeloid progenitors, lysozyme-GFP differentiation, flow cytometry; calls only at 10 µM; 360,000 compounds, 1% hits; AID 624256;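 active = normalized GFP-positive differentiation at or above the plate's own cutoff, the solvent-only control mean plus 3 SD; inconclusive = no clear call, values can overlap the other calls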;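 note: cells exposed to compound for four days before flow analysis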
Numbers without * were called inactive; i = inactive; ? = inconclusive; / = not tested or not shown; + = active, no number. Only some compounds are listed: those with a hit (about 3.7% of all), similar ones and a draw of the others.

SMILES	EBI2 antag	MC4R barr agon	MC4R antagonist	Exocytosis inh	Myeloid diff MLP
O=[N+]([O-])c1ccc2c3n([n+]([O-])c2c1)CCN=C3c1ccc(Cl)cc1	-7	-3	1	78*	?
COc1ccc(-c2ccc3c(c2)S(=O)(=O)c2cccc(C(=O)NCc4cccc(OC(F)(F)F)c4)c2C3=O)cc1OC	-18	4	3	0	i
C[C@@H]1CCCCO[C@H](CN(C)C(=O)Cc2ccccc2)[C@@H](C)CN([C@H](C)CO)C(=O)c2cc(N(C)C)ccc2O1	3	-1	4	-1	i
Cc1cc(/C=C(\C#N)C(=O)NCc2cccs2)c(C)n1-c1ccccc1F	51*	-3	-11	-1	i
CCOc1cc(C)c(S(=O)(=O)Nc2ccc(F)cc2)cc1C	7	16*	20	4	i
Cc1ccccc1C1N=C2Oc3ccccc3C=C2C(=O)N1 (stereo not drawn)	-7	/	/	-7	?
Cc1cccc(-c2cccc(NC(=O)C3CCCN(C(=O)c4csc(C)n4)C3)c2)c1 (stereo not drawn)	22	0	15	5	i
CCn1nc([N+](=O)[O-])c(C(C#N)c2nc3cc(C(F)(F)F)ccc3s2)c(Cl)c1=O (stereo not drawn)	6	-2	16	83*	+
N#Cc1cc(-c2ccccc2)nc(Oc2ccc(Cl)cc2)n1	6	2	-1	-2	i
CC1(C)O[C@@H]2C[C@H]3[C@@H]4C[C@H](F)C5=CC(=O)C=C[C@]5(C)[C@H]4[C@@H](O)C[C@]3(C)[C@]2(C(=O)CO)O1	-6	0	3	-8	?
C=CCC[C@@H](Cc1ccc(F)cc1)C(=O)OC[C@H](Cc1c[nH]c2ccccc12)NC(=O)[C@@H](CC=C)CC(=O)N[C@H](CO)Cc1ccccc1	25	8	11	6	i
CC1(C)CC(Cc2ccc(C(=O)c3ccccc3)cc2)N(C(=O)OC(C)(C)C)N1 (stereo not drawn)	2	-1	5	-1	i
COc1cccc(CNc2ccc(C)c(Cl)c2)c1	-11	0	-3	3	i
COc1cc(C)c(C(=O)CC(=O)c2c(C)cc(OC)cc2C)c(C)c1	2	-1	4	28	+
COc1ccc(C(=O)Nc2ccc(Nc3ccccc3)cc2)cc1Br	9	9.4*	-3	10	i
CCOc1ccc(/C=N/NC(=O)c2ccc(Cn3cc([N+](=O)[O-])cn3)o2)cc1	-2	0	1	1	i
Oc1ccccc1C1=Nc2ccccc2N=C(c2ccco2)C1	11	8.5*	1	0	i
CCOc1cc(CNCc2ccncc2)cc(Br)c1OCc1ccc(F)cc1	59*	0	2	7	i
CCCN(CCC)C(=O)Cn1c(=O)c2sccc2n2c(=S)sc(-c3ccccc3)c12	2	-1	2	-2	+
Cc1cc(NC(=O)CSc2nc(-c3cccnc3)ccc2C#N)no1	0	0	11	-4	i
C=CCc1ccccc1OCC(O)CN1CCN(c2ccc(OC)cc2)CC1 (stereo not drawn)	3	8.7*	22	-3	i
Oc1ccc(/C=N/Nc2ccnc3cc(Cl)ccc23)c(O)c1	46*	8	0	3	+
CCN1C(=O)S/C(=C\c2ccc(N3CCOCC3)cc2C)C1=O	3	0	3	-1	i
CC(C)(C)c1ccc(Oc2ccc(NC(=O)c3ccco3)cn2)cc1	3	1	8	6	+
Cc1nonc1CC(=O)N1CCCC(C(=O)c2ccc(Cl)cc2)C1 (stereo not drawn)	3	-2	13	1	i
SMILES	EBI2 antag	MC4R barr agon	MC4R antagonist	Exocytosis inh	Myeloid diff MLP
Nc1nc(-c2cc3ccccc3o2)cs1	-5	4	-2	1	i
Oc1c(Cl)cc(Cl)cc1/C=N/c1nccs1	6	0	1	2	i
CCOc1ccc(NC(=O)/C(C#N)=C\c2ccc(N3CCCC3)c(C)c2)cc1	-6	13*	0	5	i
O=[N+]([O-])c1ccc(S(=O)(=O)c2cccc(C(F)(F)F)c2)nc1	-18	-3	12	60*	?
Cc1ccc(-c2csc3nc(-c4ccncc4)[nH]c(=O)c23)cc1	-2	5	11	-9	i
O=C(OCc1ccc(Br)cc1)c1cnc(Cl)c(Cl)c1	3	-2	33*	61*	i
COc1ccc(NC(=O)C2Cc3c(-c4ccc5c(c4)OCO5)ccnc3O2)cc1 (stereo not drawn)	-8	-2	-9	11	+
O=C(C=Cc1ccccc1)CC(c1ccccc1)N1CCOCC1 (stereo not drawn)	48*	-3	-1	2	i
Nc1nc(N)c(Cc2ccc(Cl)cc2Cl)c(N)n1	4	-2	9	-2	+
CCOc1cc(/C=C2/C(=O)ON=C2C)ccc1OCc1ccccc1F	28	-2	18	78*	i
Cc1ccccc1Sc1ccc(N)cn1	-10	0	4	-2	+
C/C=C/c1ccc(OCCOc2cc(C=O)ccc2OC)c(OC)c1	-5	-2	4	2	i
COc1ccc(/C=C2\SC(=S)N(CCC(=O)N3CCOCC3)C2=O)cc1	-4	2	-4	-2	i
Nc1nccc(SCc2ccc(Cl)cc2Cl)n1	1	1	-6	0	i
O=C(CSc1nc2ccc(Cl)cc2[nH]1)c1c[nH]c2ccccc12	5	-2	-2	-4	i
CCN1C(c2ccccc2)=C(c2ccccc2)S/C1=C/C=C1\SC(=S)N(C)C1=O	-5	-2	4	59*	+
O=C(CN(C(=O)CCC(=O)Nc1nccs1)c1ccc(F)cc1)NCC1CCCO1 (stereo not drawn)	-1	0	1	0	i
COc1ccc2c(c1)sc1nc(-c3ccccc3)cn12	40*	-2	-21	10	?
COc1cccc2c(C)nc(Nc3nc(CSc4nnc(C)s4)cc(=O)[nH]3)nc12	0	-2	-24	1	+
COc1cccc(C(=O)NN2c3ccccc3CCc3ccccc32)c1	17	4	0	-1	+
CCN1CCN(c2ccc(S(=O)(=O)N3CCCCC3)cc2NC(=O)Cc2ccc(Cl)c(Cl)c2)CC1	7	4	0	56*	i
Cc1cccc([C@@H]2[C@@H]3C(=O)N(Cc4ccccc4)C(=O)[C@@H]3[C@]3(Cc4ccc(Cl)cc4)C(=O)N(c4cccc(Br)c4)C(=O)N23)c1	4	0	3	1	+
CCNc1nc(NC(C)C)nc(-c2ccncc2)n1	7	/	/	0	i
Cc1c2ccccc2nc2c(F)c(NC(C)C)c(F)c(F)c12	3	-2	10	2	+
